From ChEMBL document CHEMBL1138483, “Toward second generation hepatitis C virus NS3 serine protease inhibitors: discovery of novel P4 modified analogues with improved potency and pharmacokinetic profile” (J Med Chem, 2009)
Values belong to the compound of their own block, whether it stands above or below them.

Assays:
[1] = Binding affinity to HCV NS3 protease by spectrophotometry; design: species or system Hepacivirus hominis
[2] = system: Hepatitis C virus; test: Antiviral activity against HCV replication in human hepatoma cells by replicon assay; assay type: functional, Hepacivirus hominis
[3] = Drug level in rat liver at 10 mg/kg, po after 6 hrs; assay type: ADME, organism-based; design: dose 10 mg/kg, route oral; conditions: read-out: Drug uptake
Outline: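 Oral dosing in rats at 10 mpk as a suspension in 0.4% HPMC; liver concentration measured in ng/g tissue at 1 h or 6 h after dosing.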

[4] = AUC (0 to 6 hrs) in rat at 10 mg/kg, po; assay type: ADME, organism-based; design: time < 6 hr, dose 10 mg/kg, route oral; conditions: plasma

Compound: C=CCNC(=O)C(=O)C(CC1CC1)NC(=O)[C@@H]1[C@@H]2[C@H](CN1C(=O)[C@@H](NC(=O)N[C@H](COC(=O)NCC)C(C)(C)C)C1Cc3ccccc3C1)C2(C)C (stereo partly drawn)
EC90 [2]: 400 nM | Ki [1]: 50 nM

Compound: CC(C)(C)[C@H](NC(=O)N[C@H](COCc1ccccc1)C(C)(C)C)C(=O)N1C[C@H]2[C@@H]([C@H]1C(=O)NC(CC1CCC1)C(=O)C(N)=O)C2(C)C (stereo partly drawn)
Ki [1]: 130 nM

Compound: CC(C)(C)OC[C@@H](NC(=O)N[C@H](C(=O)N1C[C@H]2[C@@H]([C@H]1C(=O)NC(CC1CCC1)C(=O)C(N)=O)C2(C)C)C1(C)CCCCC1)C(C)(C)C (stereo partly drawn)
Ki [1]: 100 nM

Compound: COC[C@@H](NC(=O)N[C@H](C(=O)N1C[C@H]2[C@@H]([C@H]1C(=O)NC(CC1CCC1)C(=O)C(N)=O)C2(C)C)C1(C)CCCCC1)C(C)C (stereo partly drawn)
EC90 [2]: 200 nM | Ki [1]: 12 nM

Compound: CCNC(=O)OC[C@@H](NC(=O)N[C@H](C(=O)N1C[C@H]2[C@@H]([C@H]1C(=O)NC(CC1CCC1)C(=O)C(N)=O)C2(C)C)C(C)(C)C)C(C)(C)C (stereo partly drawn)
EC90 [2]: 250 nM | Ki [1]: 9 nM

Compound: COC[C@@H](NC(=O)N[C@H](C(=O)N1C[C@H]2[C@@H]([C@H]1C(=O)NC(CC1CCC1)C(=O)C(N)=O)C2(C)C)C1CCCCC1)C(C)(C)C (stereo partly drawn)
EC90 [2]: 300 nM | Ki [1]: 30 nM

Compound: CCNC(=O)OC[C@@H](NC(=O)N[C@H](C(=O)N1C[C@H]2[C@@H]([C@H]1C(=O)NC(CC1CC1)C(=O)C(N)=O)C2(C)C)C1Cc2ccccc2C1)C(C)(C)C (stereo partly drawn)
EC90 [2]: 200 nM | Ki [1]: 7 nM

Compound: CCNC(=O)OC[C@@H](NC(=O)N[C@H](C(=O)N1C[C@H]2[C@@H]([C@H]1C(=O)NC(CC1CCC1)C(=O)C(N)=O)C2(C)C)C1CCCCC1)C(C)(C)C (stereo partly drawn)
EC90 [2]: 600 nM | Ki [1]: 10 nM

Compound: CC(C)(C)OCC1(NC(=O)N[C@H](C(=O)N2C[C@H]3[C@@H]([C@H]2C(=O)NC(CC2CCC2)C(=O)C(N)=O)C3(C)C)C2(C)CCCCC2)CCCCC1 (stereo partly drawn)
Ki [1]: 120 nM

Compound: CC(C)(C)NC(=O)OC[C@@H](NC(=O)N[C@H](C(=O)N1C[C@H]2[C@@H]([C@H]1C(=O)NC(CC1CCC1)C(=O)C(N)=O)C2(C)C)C1Cc2ccccc2C1)C(C)(C)C (stereo partly drawn)
EC90 [2]: 200 nM | Ki [1]: 12 nM

Compound: CC(C)NC(=O)OC[C@@H](NC(=O)N[C@H](C(=O)N1C[C@H]2[C@@H]([C@H]1C(=O)NC(CC1CCC1)C(=O)C(N)=O)C2(C)C)C1Cc2ccccc2C1)C(C)(C)C (stereo partly drawn)
EC90 [2]: 200 nM | Ki [1]: 9 nM

Compound: COC[C@@H](NC(=O)N[C@H](C(=O)N1C[C@H]2[C@@H]([C@H]1C(=O)NC(CC1CCC1)C(=O)C(N)=O)C2(C)C)C1(C)CCCCC1)C(C)(C)C (stereo partly drawn)
EC90 [2]: 150 nM | Ki [1]: 24 nM

Compound: COC[C@@H](NC(=O)N[C@H](C(=O)N1C[C@H]2[C@@H]([C@H]1C(=O)NC(CC1CCC1)C(=O)C(N)=O)C2(C)C)C1(C)CCCC1)C(C)(C)C (stereo partly drawn)
EC90 [2]: 400 nM | Ki [1]: 22 nM

Compound: C#CCCC(NC(=O)[C@@H]1[C@@H]2[C@H](CN1C(=O)[C@@H](NC(=O)N[C@H](COC(=O)NCC)C(C)(C)C)C1Cc3ccccc3C1)C2(C)C)C(=O)C(=O)NCC=C (stereo partly drawn)
EC90 [2]: 550 nM | Ki [1]: 10 nM

Compound: CN(C)C(=O)OC[C@@H](NC(=O)N[C@H](C(=O)N1C[C@H]2[C@@H]([C@H]1C(=O)NC(CC1CCC1)C(=O)C(N)=O)C2(C)C)C1Cc2ccccc2C1)C(C)(C)C (stereo partly drawn)
EC90 [2]: 300 nM | Ki [1]: 23 nM

Compound: COC[C@@](C)(CC(C)C)NC(=O)N[C@H](C(=O)N1C[C@H]2[C@@H]([C@H]1C(=O)NC(CC1CCC1)C(=O)C(N)=O)C2(C)C)C1(C)CCCCC1 (stereo partly drawn)
Ki [1]: 50 nM

Compound: CCC[C@@](C)(COC)NC(=O)N[C@H](C(=O)N1C[C@H]2[C@@H]([C@H]1C(=O)NC(CC1CCC1)C(=O)C(N)=O)C2(C)C)C1(C)CCCCC1 (stereo partly drawn)
Ki [1]: 170 nM

Compound: CNC(=O)OC[C@@H](NC(=O)N[C@H](C(=O)N1C[C@H]2[C@@H]([C@H]1C(=O)NC(CC1CCC1)C(=O)C(N)=O)C2(C)C)C1Cc2ccccc2C1)C(C)(C)C (stereo partly drawn)
EC90 [2]: 200 nM | Ki [1]: 9 nM

Compound: COC[C@@H](NC(=O)N[C@H](C(=O)N1C[C@H]2[C@@H]([C@H]1C(=O)NC(CC1CCC1)C(=O)C(N)=O)C2(C)C)C(C)(C)C)C(C)(C)C (stereo partly drawn)
Ki [1]: 120 nM

Compound: CC(C)(C)NC(=O)N[C@H](C(=O)N1C[C@H]2[C@@H]([C@H]1C(=O)NC(CC1CCC1)C(=O)C(N)=O)C2(C)C)C(C)(C)C (stereo partly drawn) [BOCEPREVIR]
EC90 [2]: 350 nM | Ki [1]: 14 nM

The next lines start with the values.

Ki [1]: 84 nM
Compound: C=CCNC(=O)C(=O)C(CCC)NC(=O)[C@@H]1[C@@H]2[C@H](CN1C(=O)[C@@H](NC(=O)N[C@H](COC(=O)NCC)C1CCCCC1)C1(C)CCCCC1)C2(C)C (stereo partly drawn)

EC90 [2]: 400 nM | Ki [1]: 23 nM
Compound: C=CCNC(=O)C(=O)C(CCCC)NC(=O)[C@@H]1[C@@H]2[C@H](CN1C(=O)[C@@H](NC(=O)N[C@H](COC(=O)NCC)C(C)(C)C)C1Cc3ccccc3C1)C2(C)C (stereo partly drawn)

EC90 [2]: 200 nM | Ki [1]: 21 nM
Compound: C#CCCC(NC(=O)[C@@H]1[C@@H]2[C@H](CN1C(=O)[C@@H](NC(=O)N[C@H](COC(=O)NCC)C(C)(C)C)C1(C)CCCCC1)C2(C)C)C(=O)C(=O)NCC (stereo partly drawn)

concentration at 6 h [3]: 808 ng/g | AUC(0-t) at 6 h [4]: 6.6 µM·h | EC90 [2]: 150 nM | Ki [1]: 24 nM
Compound: C=CCNC(=O)C(=O)C(CCC)NC(=O)[C@@H]1[C@@H]2[C@H](CN1C(=O)[C@@H](NC(=O)N[C@H](COC(=O)NC(C)C)C(C)(C)C)C1(C)CCCCC1)C2(C)C (stereo partly drawn)

concentration at 6 h [3]: 750 ng/g | AUC(0-t) at 6 h [4]: 4.9 µM·h | EC90 [2]: 70 nM | Ki [1]: 9 nM
Compound: C#CCCC(NC(=O)[C@@H]1[C@@H]2[C@H](CN1C(=O)[C@@H](NC(=O)N[C@H](COC(=O)NCC(C)C)C(C)(C)C)C1(C)CCCCC1)C2(C)C)C(=O)C(=O)NCC=C (stereo partly drawn)

EC90 [2]: 150 nM | Ki [1]: 8 nM
Compound: CCNC(=O)OC[C@@H](NC(=O)N[C@H](C(=O)N1C[C@H]2[C@@H]([C@H]1C(=O)NC(CC1CCC1)C(=O)C(N)=O)C2(C)C)C1(C)CCCCC1)C(C)(C)C (stereo partly drawn)

Ki [1]: 58 nM
Compound: C=CCNC(=O)C(=O)C(CCC)NC(=O)[C@@H]1[C@@H]2[C@H](CN1C(=O)[C@@H](NC(=O)N[C@H](COC(=O)NCC(C)C)C(C)(C)C)C1(C)CCCCC1)C2(C)C (stereo partly drawn)

concentration at 6 h [3]: 1110 ng/g | AUC(0-t) at 6 h [4]: 7.9 µM·h | EC90 [2]: 150 nM | Ki [1]: 8 nM
Compound: C#CCCC(NC(=O)[C@@H]1[C@@H]2[C@H](CN1C(=O)[C@@H](NC(=O)N[C@H](COC(=O)NC(C)C)C(C)(C)C)C1(C)CCCCC1)C2(C)C)C(=O)C(=O)NCC=C (stereo partly drawn)

EC90 [2]: 200 nM | Ki [1]: 13 nM
Compound: C#CCCC(NC(=O)[C@@H]1[C@@H]2[C@H](CN1C(=O)[C@@H](NC(=O)N[C@H](COC(=O)NCC)C1CCCCC1)C1(C)CCCCC1)C2(C)C)C(=O)C(=O)NCC=C (stereo partly drawn)

EC90 [2]: 700 nM | Ki [1]: 210 nM
Compound: C=CCNC(=O)C(=O)C(CCC)NC(=O)[C@@H]1[C@@H]2[C@H](CN1C(=O)[C@@H](NC(=O)NC1(COC(=O)NCC)CCCCC1)C1(C)CCCCC1)C2(C)C (stereo partly drawn)

Ki [1]: 130 nM
Compound: C=CCNC(=O)C(=O)C(CCC)NC(=O)[C@@H]1[C@@H]2[C@H](CN1C(=O)[C@@H](NC(=O)N[C@H](COC(=O)NCC1CCCCC1)C(C)(C)C)C1(C)CCCCC1)C2(C)C (stereo partly drawn)

EC90 [2]: 400 nM | Ki [1]: 28 nM
Compound: C=CCNC(=O)C(=O)C(CCCC)NC(=O)[C@@H]1[C@@H]2[C@H](CN1C(=O)[C@@H](NC(=O)N[C@H](COC(=O)NCC)C(C)(C)C)C1(C)CCCCC1)C2(C)C (stereo partly drawn)

EC90 [2]: 150 nM | Ki [1]: 28 nM
Compound: C=CCNC(=O)C(=O)C(CCC)NC(=O)[C@@H]1[C@@H]2[C@H](CN1C(=O)[C@@H](NC(=O)N[C@H](COC(=O)NCC)C(C)(C)C)C1(C)CCCCC1)C2(C)C (stereo partly drawn)

AUC(0-t) at 6 h [4]: 0.7 µM·h | EC90 [2]: 400 nM | Ki [1]: 33 nM
Compound: C=CCNC(=O)C(=O)C(CCC)NC(=O)[C@@H]1[C@@H]2[C@H](CN1C(=O)[C@@H](NC(=O)N[C@H](COC(=O)NCC)C(C)(C)C)C1Cc3ccccc3C1)C2(C)C (stereo partly drawn)

EC90 [2]: 250 nM | Ki [1]: 20 nM
Compound: C#CCCC(NC(=O)[C@@H]1[C@@H]2[C@H](CN1C(=O)[C@@H](NC(=O)N[C@H](COC(=O)NCC1CCCCC1)C(C)(C)C)C1(C)CCCCC1)C2(C)C)C(=O)C(=O)NCC=C (stereo partly drawn)

EC90 [2]: 200 nM | Ki [1]: 16 nM
Compound: C#CCCC(NC(=O)[C@@H]1[C@@H]2[C@H](CN1C(=O)[C@@H](NC(=O)N[C@H](COC(=O)NCC)C(C)(C)C)C1(C)CCCCC1)C2(C)C)C(=O)C(=O)NCCC (stereo partly drawn)

EC90 [2]: 100 nM | Ki [1]: 32 nM
Compound: C=CCNC(=O)C(=O)C(CCC)NC(=O)[C@@H]1[C@@H]2[C@H](CN1C(=O)[C@@H](NC(=O)N[C@H](COC(=O)NCC1CC1)C(C)(C)C)C1(C)CCCCC1)C2(C)C (stereo partly drawn)

concentration at 6 h [3]: 581 ng/g | AUC(0-t) at 6 h [4]: 5 µM·h | EC90 [2]: 70 nM | Ki [1]: 7 nM
Compound: C#CCCC(NC(=O)[C@@H]1[C@@H]2[C@H](CN1C(=O)[C@@H](NC(=O)N[C@H](COC(=O)NCC1CC1)C(C)(C)C)C1(C)CCCCC1)C2(C)C)C(=O)C(=O)NCC=C (stereo partly drawn)

EC90 [2]: 600 nM | Ki [1]: 9 nM
Compound: C#CCCC(NC(=O)[C@@H]1[C@@H]2[C@H](CN1C(=O)[C@@H](NC(=O)NC1(COC(=O)NCC)CCCCC1)C1(C)CCCCC1)C2(C)C)C(=O)C(=O)NCC=C (stereo partly drawn)
